Measured values published in ChEMBL document CHEMBL3414437, “Synthesis of CDDO-amino acid-nitric oxide donor trihybrids as potential antitumor agents against both drug-sensitive and drug-resistant colon cancer” (J Med Chem, 2015).

What was measured:
[1] = Antiproliferative activity against human HCT8 cells assessed as inhibition of cell proliferation after 72 hrs by MTT assay; format: functional, cell-based; settings: HCT-8, 72 h
Method in brief: (§1)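 Cells (1.0 × 10^4/well) grown overnight in DMEM with 10% FBS. Treated in triplicate with eight concentrations ([…]) of compound from DMSO stock, final DMSO <0.4%, for 72 h. MTT added for the last 4 h, formazan dissolved in DMSO, read at 570 nm. Inhibition = (Acontrol−Atreated)/Acontrol. IC50 given as mean ± SD of three independent experiments.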

[2] = test system: HCT-8; assay: Induction of apoptosis in human HCT8 cells assessed as viable cells level at 1 uM incubated for 24 hrs by FITC-Annexin-V and propidium iodide staining based flow cytometry (reference value: 92%); format: functional
[3] = test system: HCT-8; assay: Induction of apoptosis in FU-resistant human HCT8 cells assessed as necrotic cells level at 0.5 uM incubated for 24 hrs by FITC-Annexin-V and propidium iodide staining based flow cytometry (reference value: 0.958%); format: functional
[4] = test system: HCT-8; assay: Induction of apoptosis in FU-resistant human HCT8 cells assessed as late apoptotic cells level at 0.5 uM incubated for 24 hrs by FITC-Annexin-V and propidium iodide staining based flow cytometry (reference value: 0.95%); format: functional
[5] = test system: HCT-8; assay: Induction of apoptosis in FU-resistant human HCT8 cells assessed as late apoptotic cells level at 0.25 uM incubated for 24 hrs by FITC-Annexin-V and propidium iodide staining based flow cytometry (reference value: 0.95%); format: functional
[6] = test system: HCT-8; assay: Induction of apoptosis in FU-resistant human HCT8 cells assessed as viable cells level at 0.25 uM incubated for 24 hrs by FITC-Annexin-V and propidium iodide staining based flow cytometry (reference value: 90%); format: functional
[7] = test system: HCT-8; assay: Induction of apoptosis in human HCT8 cells assessed as early apoptotic cells level at 0.25 uM incubated for 24 hrs by FITC-Annexin-V and propidium iodide staining based flow cytometry (reference value: 1.21%); format: functional
[8] = test system: HCT-8; assay: Induction of apoptosis in human HCT8 cells assessed as late apoptotic cells level at 0.25 uM incubated for 24 hrs by FITC-Annexin-V and propidium iodide staining based flow cytometry (reference value: 4.23%); format: functional
[9] = test system: HCT-8; assay: Induction of apoptosis in human HCT8 cells assessed as viable cells level at 0.5 uM incubated for 24 hrs by FITC-Annexin-V and propidium iodide staining based flow cytometry (reference value: 92%); format: functional
[10] = test system: HCT-8; assay: Induction of apoptosis in human HCT8 cells assessed as necrotic cells level at 0.5 uM incubated for 24 hrs by FITC-Annexin-V and propidium iodide staining based flow cytometry (reference value: 2.58%); format: functional
[11] = test system: HCT-8; assay: Induction of apoptosis in FU-resistant human HCT8 cells assessed as viable cells level at 0.5 uM incubated for 24 hrs by FITC-Annexin-V and propidium iodide staining based flow cytometry (reference value: 90%); format: functional
[12] = test system: HCT-8; assay: Induction of apoptosis in FU-resistant human HCT8 cells assessed as necrotic cells level at 0.25 uM incubated for 24 hrs by FITC-Annexin-V and propidium iodide staining based flow cytometry (reference value: 0.958%); format: functional
[13] = test system: HCT-8; assay: Induction of apoptosis in human HCT8 cells assessed as late apoptotic cells level at 0.5 uM incubated for 24 hrs by FITC-Annexin-V and propidium iodide staining based flow cytometry (reference value: 4.23%); format: functional
[14] = test system: HCT-8; assay: Induction of apoptosis in FU-resistant human HCT8 cells assessed as necrotic cells level at 1 uM incubated for 24 hrs by FITC-Annexin-V and propidium iodide staining based flow cytometry (reference value: 0.958%); format: functional
[15] = test system: HCT-8; assay: Induction of apoptosis in human HCT8 cells assessed as necrotic cells level at 1 uM incubated for 24 hrs by FITC-Annexin-V and propidium iodide staining based flow cytometry (reference value: 2.58%); format: functional
[16] = test system: HCT-8; assay: Induction of apoptosis in FU-resistant human HCT8 cells assessed as early apoptotic cells level at 1 uM incubated for 24 hrs by FITC-Annexin-V and propidium iodide staining based flow cytometry (reference value: 2.07%); format: functional
[17] = Antiproliferative activity against human CCD-841-CoN cells assessed as inhibition of cell proliferation after 72 hrs by MTT assay; format: cell-based; method in brief: as §1
[18] = test system: HCT-8; assay: Induction of apoptosis in FU-resistant human HCT8 cells assessed as late apoptotic cells level at 1 uM incubated for 24 hrs by FITC-Annexin-V and propidium iodide staining based flow cytometry (reference value: 0.95%); format: functional
[19] = test system: HCT-8; assay: Induction of apoptosis in FU-resistant human HCT8 cells assessed as early apoptotic cells level at 0.5 uM incubated for 24 hrs by FITC-Annexin-V and propidium iodide staining based flow cytometry (reference value: 2.07%); format: functional
[20] = test system: HCT-8; assay: Induction of apoptosis in human HCT8 cells assessed as necrotic cells level at 0.25 uM incubated for 24 hrs by FITC-Annexin-V and propidium iodide staining based flow cytometry (reference value: 2.58%); format: functional
[21] = test system: HCT-8; assay: Induction of apoptosis in human HCT8 cells assessed as viable cells level at 0.25 uM incubated for 24 hrs by FITC-Annexin-V and propidium iodide staining based flow cytometry (reference value: 92%); format: functional
[22] = test system: HCT-8; assay: Induction of apoptosis in FU-resistant human HCT8 cells assessed as early apoptotic cells level at 0.25 uM incubated for 24 hrs by FITC-Annexin-V and propidium iodide staining based flow cytometry (reference value: 2.07%); format: functional
[23] = test system: HCT-8; assay: Induction of apoptosis in human HCT8 cells assessed as early apoptotic cells level at 0.5 uM incubated for 24 hrs by FITC-Annexin-V and propidium iodide staining based flow cytometry (reference value: 1.21%); format: functional
[24] = test system: HCT-8; assay: Induction of apoptosis in human HCT8 cells assessed as late apoptotic cells level at 1 uM incubated for 24 hrs by FITC-Annexin-V and propidium iodide staining based flow cytometry (reference value: 4.23%); format: functional
[25] = test system: HCT-8; assay: Induction of apoptosis in FU-resistant human HCT8 cells assessed as viable cells level at 1 uM incubated for 24 hrs by FITC-Annexin-V and propidium iodide staining based flow cytometry (reference value: 90%); format: functional
[26] = test system: HCT-8; assay: Induction of apoptosis in human HCT8 cells assessed as early apoptotic cells level at 1 uM incubated for 24 hrs by FITC-Annexin-V and propidium iodide staining based flow cytometry (reference value: 1.21%); format: functional
[27] = Antiproliferative activity against 5-FU resistant human HCT8 cells assessed as inhibition of cell proliferation after 72 hrs by MTT assay; format: functional, cell-based; settings: HCT-8, 72 h; method in brief: as §1
[28] = test system: HCT-8; assay: Inhibition of ERK protein phosphorylation in FU-resistant human HCT8 cells at 0.25 to 1 uM incubated for 24 hrs by Western blotting method; format: cell-based
Method in brief: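 Cells (1 x 10^6) grown 24 h in 6 cm dishes, then exposed in duplicate for 24 h to 0.25, 0.5 or 1 µM compound, with or without PTIO. Lysates (20 µg/lane) were run on 7.5% SDS-PAGE, blotted to PVDF and blocked in 5% milk. HRP secondaries with ECL detection; bands quantified by densitometry against β-actin or GAPDH. Three separate experiments, mean ± SD.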

| SMILES | IC50 [1] | Activity [2] | Activity [3] | Activity [4] | Activity [5] | Activity [6] | Activity [7] | Activity [8] | Activity [9] | Activity [10] | Activity [11] | Activity [12] | Activity [13] | Activity [14] | Activity [15] | Activity [16] | IC50 [17] | Activity [18] | Activity [19] | Activity [20] | further results |
| --- | --- | --- | --- | --- | --- | --- | --- | --- | --- | --- | --- | --- | --- | --- | --- | --- | --- | --- | --- | --- | --- |
| COC(=O)[C@]12CCC(C)(C)C[C@H]1[C@H]1C(=O)C=C3[C@@]4(C)C=C(C#N)C(=O)C(C)(C)[C@@H]4CC[C@@]3(C)[C@]1(C)CC2 [BARDOXOLONE METHYL] | 399 nM | 57.5% | 1.73% | 28.1% | 20.5% | 71.1% | 3.78% | 14% | 65.1% | 3.18% | 64.2% | 3.2% | 18.7% | 1.52% | 3.31% | 10.9% | 316 nM | 36% | 6.01% | 2.13% | Activity [21]: 79.5%; Activity [22]: 5.15%; Activity [23]: 6.8%; Activity [24]: 29.8%; Activity [25]: 51.2%; Activity [26]: 9.42%; IC50 [27]: 363 nM |
| CC1(C)CC[C@]2(C(=O)NCC(=O)OCC#CCOc3no[n+]([O-])c3S(=O)(=O)c3ccccc3)CC[C@]3(C)[C@H](C(=O)C=C4[C@@]5(C)C=C(C#N)C(=O)C(C)(C)[C@@H]5CC[C@]43C)[C@@H]2C1 | 294 nM | 67.1% | 7.65% | 34.6% | 21.4% | 70.8% | 3.92% | 10.3% | 62.8% | 4.1% | 49.8% | 2.53% | 24.7% | 7.36% | 3.58% | 13.5% | 1280 nM | 44.9% | 7.59% | 2.31% | inhibition [28]: Dose-dependent effect; Activity [21]: 74%; Activity [22]: 5.44%; Activity [23]: 5.34%; Activity [24]: 39%; Activity [25]: 34.3%; Activity [26]: 9.51%; IC50 [27]: 232 nM |
